Data reported in ChEMBL document CHEMBL2417530, “Coumarin derivatives protect against ischemic brain injury in rats” (Eur J Med Chem, 2013).
Calls of active or inactive are those of the source. The calls are words filed in the database; no cut-off is given here.

What was measured:
[1] = test system: Rattus norvegicus; assay: Anti-ischemia activity in Sprague-Dawley rat transient middle cerebral artery occlusion model assessed as upregulation of Bcl-2 protein expression in cerebral cortex at 1.5 to 6 mg/kg, iv measured 24 hrs post reperfusion by Western blot analysis relative to vehicle-treated control; format: functional, organism-based
How it was run: (§1)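 Rats underwent 60 min intraluminal right MCA occlusion under chloral hydrate, then reperfusion, with iv saline or drug (1.5, 3.0, 6.0 mg/kg) at reperfusion. At 24 h they were saline-perfused and cortex and hippocampus lysed in RIPA buffer. Protein was BCA-normalized, run on SDS-PAGE and blotted for Bcl-2, Bax, cleaved caspase-3 and β-actin with ECL detection; n = 4.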

[2] = test system: Rattus norvegicus; assay: In vivo neuroprotective activity in Sprague-Dawley rat transient middle cerebral artery occlusion model assessed as suppression of neuropathological changes at 1.5 to 6 mg/kg, iv measured 24 hrs post reperfusion by uranyl acetate/lead citrate staining-based transmission electron microscopic analysis; format: functional, organism-based
How it was run: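 Rats had 60 min MCAO with iv dosing (1.5-6.0 mg/kg) at reperfusion. At 24 h they were perfused with PBS, then acrolein in 2% paraformaldehyde. Tissue was postfixed in 2.5% glutaraldehyde for 2 h and 1% OsO4 for 2 h, dehydrated and Epon-embedded. Ultrathin sections were stained with uranyl acetate/lead citrate and examined by TEM at 12000×.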

[3] = test system: Rattus norvegicus; assay: Anti-ischemia activity in Sprague-Dawley rat transient middle cerebral artery occlusion model assessed as upregulation of Bcl-2 protein expression in hippocampus at 1.5 to 6 mg/kg, iv measured 24 hrs post reperfusion by Western blot analysis relative to vehicle-treated control; format: functional, organism-based; how it was run: as §1
[4] = test system: Rattus norvegicus; assay: Anti-ischemia activity in Sprague-Dawley rat transient middle cerebral artery occlusion model assessed as inhibition of cleaved caspase-3 protein expression in cerebral cortex at 1.5 to 6 mg/kg, iv measured 24 hrs post reperfusion by Western blot analysis relative to vehicle-treated control; format: functional, organism-based; how it was run: as §1
[5] = Cytotoxicity against rat PC12 cells assessed as cell proliferation at 10 uM by MTT assay relative to control; format: cell-based, PC-12; settings: read-out: Activity
How it was run: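 PC12 cells were grown in DMEM with 5% FBS, 5% horse serum and 2 mM glutamine at 37 °C, 5% CO2. They were seeded at 5×10^3 cells/well for 24 h, then exposed to 10 µM compound in full medium. Viability was read by MTT (5 mg/mL, 4 h) at 570 nm as % of control absorbance; n = 3.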

[6] = test system: Plasma; assay: Drug uptake in Sprague-Dawley rat plasma at 2 x 10^-5 mol/kg, iv measured at 60 mins by LC-MS analysis; format: ADME, organism-based; settings: in vivo, 1 h
How it was run: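 Male Sprague-Dawley rats (260-280 g, n = 4) given a single iv dose of 6 mg/kg. Blood was taken from the jugular vein into heparin tubes under ether, and plasma was spun out and stored at -70 °C. After saline perfusion, cortex was homogenized in 2 volumes of water. Samples were precipitated with acetonitrile with internal standard added and quantified by LC-MS against a weighted linear calibration.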

[7] = test system: Rattus norvegicus; assay: In vivo neuroprotective activity in Sprague-Dawley rat transient middle cerebral artery occlusion model assessed as suppression of neuronal loss in hippocampus at 1.5 to 6 mg/kg, iv measured 24 hrs post reperfusion by TUNEL assay; format: functional, organism-based
How it was run: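 Transient MCAO in rats (60 min occlusion), with iv treatment at 1.5, 3.0 or 6.0 mg/kg at reperfusion. At 24 h brains were perfusion-fixed in 4% paraformaldehyde and paraffin-embedded. Hippocampal or cortical sections were proteinase K-treated (20 µg/mL, 15 min, RT), given TdT reaction (37 °C, 1 h) and anti-digoxigenin-AP detection, and TUNEL-positive cells were examined at 200×.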

For `COc1cc(O)cc2oc(=O)c(N3CCN(C)CC3)c(C)c12`, the Activity [1] was “Active”, the Activity [2] was “Active” and the Activity [3] was “Active”. For the same molecule, the inhibition [4] was “Active”, the viability at 10 µM [5] was 101% and the Drug uptake [6] was “Not Active”. The Activity [7] was “Active”.
